Measurements: ChEMBL document CHEMBL5653623 (J Pharmacol Exp Ther, 2015)
The source made the active and inactive calls. No cut-off for these calls is given here.

Tests used:
[1] = target: T1, Peroxisome proliferator-activated receptor gamma (Homo sapiens, UniProt P37231); assay: Inhibition of peroxisome proliferator-activated receptors gamma (unknown origin)
T1 sequence (P37231 whole entry): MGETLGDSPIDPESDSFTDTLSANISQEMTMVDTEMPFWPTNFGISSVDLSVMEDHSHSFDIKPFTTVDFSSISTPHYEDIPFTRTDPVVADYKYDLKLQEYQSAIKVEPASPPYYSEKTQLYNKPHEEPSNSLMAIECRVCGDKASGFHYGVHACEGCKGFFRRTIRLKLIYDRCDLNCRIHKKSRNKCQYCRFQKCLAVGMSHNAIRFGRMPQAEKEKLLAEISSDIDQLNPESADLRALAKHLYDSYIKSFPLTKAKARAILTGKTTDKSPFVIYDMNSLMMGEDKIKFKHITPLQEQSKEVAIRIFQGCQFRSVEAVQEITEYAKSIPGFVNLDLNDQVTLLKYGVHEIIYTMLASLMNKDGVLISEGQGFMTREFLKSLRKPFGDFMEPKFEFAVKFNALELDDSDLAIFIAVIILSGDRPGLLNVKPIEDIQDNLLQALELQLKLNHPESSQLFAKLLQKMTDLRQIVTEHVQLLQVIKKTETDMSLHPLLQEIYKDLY
In short: (§1)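 Radioligand binding selectivity screen was run at 10 μM, mean of three determinations. Where inhibition exceeded 50%, full concentration-displacement curves were run in triplicate and IC50 was obtained by nonlinear least-squares regression.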

[2] = Inhibition of adenosine transporter (unknown origin); parameters: species or system Homo sapiens; in short: as §1
[3] = Unbound fraction in C57Bl/6 mouse brain; assay type: ADME, tissue-based
In short: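 Plasma and brain binding were determined by equilibrium dialysis at 1 μM.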

[4] = Unbound brain concentration in C57Bl/6 mouse at 10 mg/kg, po administered for 1 hr; assay type: ADME, organism-based; settings: in vivo
[5] = target: Leucine-rich repeat serine/threonine-protein kinase 2 (Mus musculus) (UniProt Q5S006); assay: In vivo inhibition of LRRK2 in C57Bl/6 mouse brain assessed as decrease in pSer935 LRRK2 at 10 to 100 mg/kg, po measured after 1 hr by Western blotting analysis relative to control; assay type: functional, organism-based; settings: dose 10-100 mg/kg
Leucine-rich repeat serine/threonine-protein kinase 2 (Mus musculus), sequence (Q5S006 whole entry): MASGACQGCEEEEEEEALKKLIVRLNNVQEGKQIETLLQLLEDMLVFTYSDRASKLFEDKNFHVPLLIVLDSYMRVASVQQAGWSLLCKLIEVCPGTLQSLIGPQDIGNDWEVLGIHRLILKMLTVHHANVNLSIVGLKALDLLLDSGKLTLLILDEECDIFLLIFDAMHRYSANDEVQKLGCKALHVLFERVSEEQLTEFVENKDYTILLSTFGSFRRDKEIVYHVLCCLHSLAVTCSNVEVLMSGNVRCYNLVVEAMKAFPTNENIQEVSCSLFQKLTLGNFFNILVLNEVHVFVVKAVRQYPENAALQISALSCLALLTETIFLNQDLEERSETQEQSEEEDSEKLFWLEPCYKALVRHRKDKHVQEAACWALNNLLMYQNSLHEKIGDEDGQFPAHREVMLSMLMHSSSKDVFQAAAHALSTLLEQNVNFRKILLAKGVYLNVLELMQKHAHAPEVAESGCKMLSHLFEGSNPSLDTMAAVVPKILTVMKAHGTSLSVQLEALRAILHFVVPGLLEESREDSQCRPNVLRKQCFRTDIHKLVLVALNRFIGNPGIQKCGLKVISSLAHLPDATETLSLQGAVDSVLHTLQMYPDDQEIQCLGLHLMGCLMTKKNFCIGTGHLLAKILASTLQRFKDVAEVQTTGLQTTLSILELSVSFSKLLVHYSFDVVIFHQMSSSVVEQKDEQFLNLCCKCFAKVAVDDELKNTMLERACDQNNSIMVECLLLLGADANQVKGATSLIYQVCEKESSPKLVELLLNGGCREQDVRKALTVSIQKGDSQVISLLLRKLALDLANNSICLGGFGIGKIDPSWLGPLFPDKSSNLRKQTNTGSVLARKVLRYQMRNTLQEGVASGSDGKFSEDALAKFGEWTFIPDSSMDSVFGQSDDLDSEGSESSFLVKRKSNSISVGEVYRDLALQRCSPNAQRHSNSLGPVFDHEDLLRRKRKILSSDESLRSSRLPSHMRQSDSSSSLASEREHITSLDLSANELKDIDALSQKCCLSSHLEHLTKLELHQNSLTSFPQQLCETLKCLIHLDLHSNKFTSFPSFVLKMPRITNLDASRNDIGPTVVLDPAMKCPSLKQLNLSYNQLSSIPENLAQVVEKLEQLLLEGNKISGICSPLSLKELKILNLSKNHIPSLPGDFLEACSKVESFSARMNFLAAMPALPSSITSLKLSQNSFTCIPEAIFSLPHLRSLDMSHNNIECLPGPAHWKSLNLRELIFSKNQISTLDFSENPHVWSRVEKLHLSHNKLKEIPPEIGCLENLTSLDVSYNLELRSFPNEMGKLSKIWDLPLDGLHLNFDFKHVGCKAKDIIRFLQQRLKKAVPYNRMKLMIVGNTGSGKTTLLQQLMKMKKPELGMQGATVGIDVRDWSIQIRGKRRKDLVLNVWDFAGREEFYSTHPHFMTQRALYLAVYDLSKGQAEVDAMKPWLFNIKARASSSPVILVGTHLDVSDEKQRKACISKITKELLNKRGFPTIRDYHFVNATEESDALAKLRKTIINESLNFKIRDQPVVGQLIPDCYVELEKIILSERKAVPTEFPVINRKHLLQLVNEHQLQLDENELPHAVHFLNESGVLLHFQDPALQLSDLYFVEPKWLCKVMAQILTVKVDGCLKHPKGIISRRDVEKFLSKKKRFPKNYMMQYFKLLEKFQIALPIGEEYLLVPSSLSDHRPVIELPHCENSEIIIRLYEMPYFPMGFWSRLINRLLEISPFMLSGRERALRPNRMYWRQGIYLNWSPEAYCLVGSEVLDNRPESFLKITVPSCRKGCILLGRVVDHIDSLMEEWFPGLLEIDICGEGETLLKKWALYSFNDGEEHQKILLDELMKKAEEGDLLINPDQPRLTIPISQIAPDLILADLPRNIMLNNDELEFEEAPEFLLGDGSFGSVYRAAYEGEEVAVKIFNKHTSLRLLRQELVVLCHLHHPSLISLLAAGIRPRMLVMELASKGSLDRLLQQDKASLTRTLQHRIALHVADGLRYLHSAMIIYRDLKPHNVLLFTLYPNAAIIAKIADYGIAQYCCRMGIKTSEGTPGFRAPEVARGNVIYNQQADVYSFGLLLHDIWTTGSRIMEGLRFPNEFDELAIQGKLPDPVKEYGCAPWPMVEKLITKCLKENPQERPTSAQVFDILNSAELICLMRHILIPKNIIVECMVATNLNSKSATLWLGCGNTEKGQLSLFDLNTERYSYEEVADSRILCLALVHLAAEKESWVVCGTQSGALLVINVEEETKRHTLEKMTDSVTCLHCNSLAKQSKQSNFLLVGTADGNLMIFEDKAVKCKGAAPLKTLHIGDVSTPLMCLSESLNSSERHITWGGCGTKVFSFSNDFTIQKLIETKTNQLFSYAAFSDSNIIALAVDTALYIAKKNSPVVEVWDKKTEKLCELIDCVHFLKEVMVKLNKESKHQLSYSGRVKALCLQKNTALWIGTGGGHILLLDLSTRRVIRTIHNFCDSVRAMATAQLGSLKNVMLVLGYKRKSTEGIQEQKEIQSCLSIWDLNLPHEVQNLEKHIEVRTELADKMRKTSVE
In short: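 Male C57Bl/6 mice, 20-25 g. Single oral dose of 1-100 mg/kg suspended in 30% Captisol (10 mL/kg), or vehicle, given 1 h before CO2 euthanasia. Cortex frozen on dry ice and pSer935 LRRK2 read by Western blot. n = 5 per group.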

[6] = target: Leucine-rich repeat serine/threonine-protein kinase 2 (Mus musculus) (UniProt Q5S006); assay: In vivo inhibition of LRRK2 in C57Bl/6 mouse brain assessed as reduction in pSer935 LRRK2 at 10 to 120 mg/kg administered for 11 days and measured for 8 to 24 hrs by Western blotting analysis; assay type: functional, organism-based; settings: dose 10-120 mg/kg, time 11.0 day
In short: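 Male C57Bl/6 mice, singly housed on a reversed light cycle. Fed drug diet targeted to 3, 10, 30, 60 or 120 mg/kg/day (assuming 3 g/day intake), or untreated diet, for 11 days. Killed 4, 8 or 24 h after dark-cycle onset, n = 5 per group. Cortex immunoblotted for pSer935/total LRRK2 and total LRRK2/GAPDH. Total LRRK2 detected with MJFF2 antibody.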

[7] = target: Leucine-rich repeat serine/threonine-protein kinase 2 (Mus musculus) (UniProt Q5S006); assay: In vivo inhibition of LRRK2 in C57Bl/6 mouse kidney assessed as reduction in pSer935 LRRK2 administered for 11 days by Western blotting analysis; assay type: functional, organism-based; settings: time 11.0 day
In short: (§2)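 Same 11-day in-diet design in male C57Bl/6 mice: 3-120 mg/kg/day or untreated diet, killed 4, 8 or 24 h after dark-cycle onset, n = 5 per group. Kidneys dissected for Western blot of pSer935 and total LRRK2, with total LRRK2 detected by MJFF-2 antibody.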

[8] = target: Leucine-rich repeat serine/threonine-protein kinase 2 (Mus musculus) (UniProt Q5S006); assay: In vivo inhibition of LRRK2 in C57Bl/6 mouse kidney assessed as total LRRK2 protein level at 30 to 120 mg/kg administered for 11 days and measured after 24 hrs by Western blotting analysis; assay type: functional, organism-based; settings: dose 30-120 mg/kg, time 11.0 day; in short: as §2
[9] = Unbound plasma concentration in C57Bl/6 mouse administered for 11 days; assay type: ADME, cell-free; settings: 264 h, dose 3-100 mg/kg, time 11 day
In short: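 Male C57Bl/6 mice, singly housed on a reversed 12 h light cycle, were fed diet formulated to give 3, 10, 30, 60 or 120 mg/kg/day (assumes 3 g/day intake) or untreated diet for 11 days. Body weight and food intake were monitored. Spontaneous locomotion and rearing were recorded over 60 min. On day 11, mice were euthanized 4, 8 or 24 h after dark onset and plasma and brain drug levels measured; n = 5 per group.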

[10] = target: Leucine-rich repeat serine/threonine-protein kinase 2 (Mus musculus) (UniProt Q5S006); assay: In vivo inhibition of LRRK2 in MitoPark mouse assessed as reduction in pSer935 LRRK2 at 30 mg/kg administered for 15 weeks and measured after 24 hrs by Western blotting analysis relative to control; assay type: functional, organism-based
In short: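 MitoPark mice fed diet targeted to 30 mg/kg/day, or untreated diet, from 5 weeks of age. Cortex collected after 3, 9 or 15 weeks of treatment, n = 10 per group. Blots probed for pSer935 LRRK2, total LRRK2 (MJFF-2 antibody) and GAPDH. pSer935 reported relative to vehicle-diet MitoPark mice.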

[11] = test system: Mus musculus; assay: Effect on body weight in MitoPark mouse at 30 mg/kg administered for 15 weeks; assay type: functional, organism-based
In short: (§3)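 MitoPark mice, 5 weeks old, were allocated by baseline 60-min LMA to untreated diet or diet targeting 30 mg/kg/day (reformulated every 3 weeks). Wild-type littermates received vehicle diet. Body weight and food intake were recorded weekly. 60-min LMA (distance, rearing) was run at 8, 11, 14 and 17 weeks of age.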

[12] = test system: Mus musculus; assay: Effect on behavioral phenotype in 8 weeks old MitoPark mouse assessed as rearing behavior at 30 mg/kg/day administered for 3 weeks and measured after 60 mins; assay type: functional, organism-based; in short: as §3
[13] = test system: Mus musculus; assay: Effect on behavioral phenotype in 11 weeks old MitoPark mouse assessed as decreased rearing behavior at 30 mg/kg/day administered for 6 weeks and measured after 60 mins; assay type: functional, organism-based; in short: as §3
[14] = test system: Mus musculus; assay: Effect on behavioral changes in 14 weeks old MitoPark mouse striatum assessed as dopamine level at 30 mg/kg/day by HPLC analysis; assay type: functional
In short: (§4)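 Striatum from MitoPark mice on diet targeting 30 mg/kg/day or vehicle diet (wild-type littermate controls) was homogenized by sonication in 0.1 M acid at 0.1 g/mL. Samples were held 60 min at 4 °C and centrifuged. Dopamine, DOPAC and HVA were measured by HPLC with electrochemical detection against a 3,4-DHBA internal standard and standard curves. Mean ± SEM.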

[15] = test system: Mus musculus; assay: Effect on behavioral changes in 8 weeks old MitoPark mouse striatum assessed as HVA level at 30 mg/kg/day administered for 3 weeks by HPLC analysis; assay type: functional; in short: as §4
[16] = test system: Mus musculus; assay: Effect on behavioral changes in 14 weeks old MitoPark mouse striatum assessed as HVA level at 30 mg/kg/day by HPLC analysis; assay type: functional; in short: as §4
[17] = target: Leucine-rich repeat serine/threonine-protein kinase 2 (Mus musculus) (UniProt Q5S006); assay: In vivo inhibition of LRRK2 in 20 weeks old MitoPark mouse lung assessed as reduction in pSer935 LRRK2 level at 30 mg/kg/day administered for 15 weeks by Western blotting analysis; assay type: functional, organism-based
In short: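 MitoPark mice on drug-containing diet targeted to 30 mg/kg/day from 5 weeks of age, with the diet reformulated every 3 weeks to hold the target. Untreated-diet MitoPark and wild-type littermate controls. Killed by CO2 at 20 weeks of age. Lung and kidney taken from 5 mice per group for pSer935 and total LRRK2 immunoblots.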

- IC50 [1]: 6.5 µM
- IC50 [2]: 9.7 µM
- fraction unbound [3]: 0.009
- Drug uptake(free) [4]: 25.4 nM
- inhibition [5]: > 90%
- inhibition [6]: Active
- inhibition [7]: Active
- inhibition [8]: Active
- Drug uptake(free) [9]: Dose-Dependent Effect
- inhibition [10]: > 90%
- inhibition [17]: Active
SMILES: C[C@@H]1CN(c2cc(-c3n[nH]c4ccc(OC5(C)CC5)cc34)ncn2)C[C@H](C)O1 [MLi-2]
- Activity [11]: inactive
- Activity [12]: Active
- Activity [13]: Active
- Activity [14]: 1105 ng/g
- Activity [15]: 267.6 ng/g
- Activity [16]: 323.7 ng/g
